Results taken from ChEMBL document CHEMBL1156119 (J Med Chem, 2009).
Active and inactive are the calls of the source. No cut-off for these calls is given here.

What was measured:
[1] = Cytotoxicity against mouse SMB cells at 10 uM after 5 days by MTT assay; type: cell-based; settings: 120 h
Method in brief: (§1)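 SMB cells were seeded at 3 × 10⁴ cells/well and attached for 24 h. Compound was added from DMSO stock diluted through HBSS into the medium, and cells were exposed for 5 days. Viability was read by MTT assay following the standard reagent protocol.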

[2] = Cytotoxicity against mouse SMB cells at 20 uM after 5 days by MTT assay; type: cell-based; settings: 120 h; method in brief: as §1
[3] = system: SMB; test: Antiprion activity against Scrapie prion protein-mediated scrapie in mouse SMB cells assessed as remaining PrP-Sc level at 20 uM after 5 days by Bradford assay relative to control; type: cell-based
Method in brief: (§2)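 SMB scrapie-infected mouse cells, non-neuronal, in medium 199 with 10% newborn calf and 5% fetal calf serum, seeded at 3 × 10⁴ cells/well and attached for 24 h. Compound DMSO stocks were diluted via HBSS into medium and applied for 5 days. Lysates of ~30-40 μg protein/well were dot-blotted, digested with proteinase K at 75 μg mL⁻¹ (1 h, 37 °C) and denatured in 1.8 M guanidine thiocyanate. Read-out was %PrP^Sc versus DMSO-only control, in triplicate.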

[4] = system: SMB; test: Antiprion activity against Scrapie prion protein-mediated scrapie in mouse SMB cells by dot blot analysis; type: cell-based; method in brief: as §2
[5] = system: SMB; test: Antiprion activity against Scrapie prion protein-mediated scrapie in mouse SMB cells assessed as remaining PrP-Sc level at 1 uM after 5 days by Bradford assay relative to control; type: cell-based
Method in brief: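 Compound DMSO stocks were diluted via HBSS into medium and applied for 5 days. Lysates of ~30-40 μg protein/well were dot-blotted, digested with proteinase K at 75 μg mL⁻¹ (1 h, 37 °C) and denatured in 1.8 M guanidine thiocyanate. Read-out was %PrP^Sc versus DMSO-only control, in triplicate.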

[6] = Antiprion activity against Scrapie prion protein-mediated scrapie in mouse SMB cells assessed as remaining PrP-Sc level after 5 days by Bradford assay; type: cell-based; settings: 120 h
Method in brief: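 Same SMB dot-blot protocol with 5-day exposure. Compounds were rescreened over a range of concentrations to fit an EC₅₀ from dose-response curves. Each determination was run in triplicate, in at least two independent experiments. PrP^Sc was measured relative to an untreated DMSO-only control.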

[7] = target: Major prion protein (Mus musculus) (UniProt P04925); test: Binding affinity to mouse PrP up to 40 uM by surface plasmon resonance assay
Chain of Major prion protein (Mus musculus) (P04925 whole entry): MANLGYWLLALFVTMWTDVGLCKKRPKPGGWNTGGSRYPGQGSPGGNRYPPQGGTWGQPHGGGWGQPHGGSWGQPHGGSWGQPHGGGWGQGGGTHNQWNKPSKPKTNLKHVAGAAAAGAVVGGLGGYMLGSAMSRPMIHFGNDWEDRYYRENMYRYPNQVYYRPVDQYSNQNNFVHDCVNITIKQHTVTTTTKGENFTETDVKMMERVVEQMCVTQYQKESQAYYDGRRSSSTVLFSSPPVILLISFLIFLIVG

[8] = target: Major prion protein (Homo sapiens) (UniProt P04156); test: Binding affinity to human PrP up to 40 uM by surface plasmon resonance assay
[9] = Antiprion activity against Scrapie prion protein-mediated scrapie in mouse ScNB cells assessed as PrP-res accumulation after 4 days by immunoblotting; type: cell-based; settings: 96 h
[10] = system: SMB; test: Antiprion activity against Scrapie prion protein-mediated scrapie in mouse SMB cells assessed as remaining PrP-Sc level at 24 uM after 5 days by Bradford assay relative to control; type: cell-based
[11] = system: SMB; test: Antiprion activity against Scrapie prion protein-mediated scrapie in mouse SMB cells assessed as remaining PrP-Sc level at 10 uM after 5 days by Bradford assay relative to control; type: cell-based; method in brief: as §2
[12] = Antiprion activity against Scrapie prion protein-mediated scrapie in RML mouse ScN2a cells assessed as reduction of PrP-Sc level after 6 days by immunoblotting; type: cell-based; settings: 144 h

Structure (SMILES) | Activity [5] | EC50 [6] | Activity [7] | Activity [8] | also measured
CC(C)NC(=O)C(=O)c1c[nH]c2ccccc12 |  |  |  |  | Activity [1]: Toxic; Activity [2]: Toxic; Remaining PrP-Sc level [3]: 74.9%
O=C(Nc1ccc(N2CCCCC2)cc1)C(=O)c1c[nH]c2ccccc12 | 6.5% | 72 nM |  |  | Activity [4]: Dose-dependent effect
O=C(Nc1ccccc1)C(=O)c1c[nH]c2ccccc12 | 19.5% | 320 nM | inactive | inactive | 
O=C(Nc1cccc(F)c1)C(=O)c1c[nH]c2ccccc12 | 27.1% | 640 nM | inactive | inactive | 
COc1ccc(NC(=O)C(=O)c2c[nH]c3ccccc23)cc1 | 6.7% | 11 nM | inactive | inactive | 
COc1cc(/C=C/C(=O)CC(=O)/C=C/c2ccc(O)c(OC)c2)ccc1O [CURCUMIN] |  | 950 nM |  |  | EC50 [9]: 10 nM
O=C(Nc1ccc(N2CCOCC2)cc1)C(=O)c1c[nH]c2ccccc12 | 4.6% | 9 nM |  |  | Activity [4]: Dose-dependent effect
CN(C(=O)C(=O)c1c[nH]c2ccccc12)c1ccccc1 |  |  |  |  | Activity [10]: 127%
COc1cccc(NC(=O)C(=O)c2c[nH]c3ccccc23)c1 |  | 230 nM | inactive | inactive | Remaining PrP-Sc level [11]: 17.5%
O=C(Nc1ccc(O)cc1)C(=O)c1c[nH]c2ccccc12 | 17.8% | 240 nM | inactive | inactive | 
CCN(CC)CCCC(C)Nc1c2ccc(Cl)cc2nc2ccc(OC)cc12 (configuration not stated) [QUINACRINE] |  | 420 nM |  |  | EC50 [12]: 300 nM
O=C(Nc1ccc(F)nc1)C(=O)c1c[nH]c2ccccc12 | 52.3% | 1210 nM |  |  | Activity [4]: Dose-dependent effect
